In brackets after ≈: the same amount, converted by molar mass.
How the values were obtained:
Type in all cases: functional
Neisseria meningitidis [1] = assay: Antimicrobial activity against Neisseria meningitidis isolates harboring penA 25 allele encoding PBP2 mutant
Procedure, shortened: (§1)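 Penicillin G MICs were determined for N. meningitidis isolates grouped by penA allele, with the PBP2 C-terminal region (amino acids 441 to 574) deduced from penA sequencing. Values are geometric mean MICs with lower and upper 95% confidence limits, calculated only for alleles represented by at least five isolates.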

Neisseria meningitidis [2] = assay: Antimicrobial activity against Neisseria meningitidis isolates harboring penA 29 allele encoding PBP2 mutant; procedure, shortened: as §1
Neisseria meningitidis [3] = assay: Antimicrobial activity against Neisseria meningitidis isolates harboring penA 52 allele encoding PBP2 mutant; procedure, shortened: as §1
Neisseria meningitidis [4] = assay: Antimicrobial activity against Neisseria meningitidis isolates harboring penA 15 allele encoding PBP2 mutant; procedure, shortened: as §1
Neisseria meningitidis [5] = assay: Antimicrobial activity against Neisseria meningitidis isolates harboring penA 12 allele encoding PBP2 mutant; procedure, shortened: as §1
Neisseria meningitidis [6] = assay: Antimicrobial activity against Neisseria meningitidis isolates harboring penA 30 allele encoding PBP2 mutant; procedure, shortened: as §1
Neisseria meningitidis [7] = assay: Antimicrobial activity against Neisseria meningitidis isolates harboring penA 23 allele encoding PBP2 mutant; procedure, shortened: as §1
Neisseria meningitidis [8] = assay: Antimicrobial activity against Neisseria meningitidis isolates harboring penA 42 allele encoding PBP2 mutant; procedure, shortened: as §1
Neisseria meningitidis [9] = assay: Antimicrobial activity against Neisseria meningitidis isolates harboring penA 14 allele encoding PBP2 mutant; procedure, shortened: as §1
Neisseria meningitidis [10] = assay: Antimicrobial activity against Neisseria meningitidis isolates harboring penA 19 allele encoding PBP2 mutant; procedure, shortened: as §1
Neisseria meningitidis [11] = assay: Antimicrobial activity against Neisseria meningitidis isolates harboring penA 7 allele encoding PBP2 mutant; procedure, shortened: as §1
Neisseria meningitidis [12] = assay: Antimicrobial activity against Neisseria meningitidis isolates harboring penA 17 allele encoding PBP2 mutant; procedure, shortened: as §1
Neisseria meningitidis [13] = assay: Antimicrobial activity against Neisseria meningitidis isolates harboring penA 20 allele encoding PBP2 mutant; procedure, shortened: as §1
Neisseria meningitidis [14] = assay: Antimicrobial activity against Neisseria meningitidis isolates harboring penA 81 allele encoding PBP2 mutant; procedure, shortened: as §1
Neisseria meningitidis [15] = assay: Antimicrobial activity against Neisseria meningitidis isolates harboring penA 9 allele encoding PBP2 mutant; procedure, shortened: as §1
Neisseria meningitidis [16] = assay: Antimicrobial activity against Neisseria meningitidis isolates harboring penA 33 allele encoding PBP2 mutant; procedure, shortened: as §1
Neisseria meningitidis [17] = assay: Antimicrobial activity against Neisseria meningitidis isolates harboring penA 13 allele encoding PBP2 mutant; procedure, shortened: as §1
Neisseria meningitidis [18] = assay: Antimicrobial activity against Neisseria meningitidis isolates harboring penA 18 allele encoding PBP2 mutant; procedure, shortened: as §1
Neisseria meningitidis [19] = assay: Antimicrobial activity against Neisseria meningitidis isolates harboring penA 83 allele encoding PBP2 mutant; procedure, shortened: as §1
Neisseria meningitidis [20] = assay: Antimicrobial activity against Neisseria meningitidis isolates harboring penA 11 allele encoding PBP2 mutant; procedure, shortened: as §1
Neisseria meningitidis [21] = assay: Antimicrobial activity against Neisseria meningitidis isolates harboring penA 57 allele encoding PBP2 mutant; procedure, shortened: as §1
Neisseria meningitidis [22] = assay: Antimicrobial activity against Neisseria meningitidis isolates harboring penA 5 allele encoding PBP2 mutant; procedure, shortened: as §1
Neisseria meningitidis [23] = assay: Antimicrobial activity against Neisseria meningitidis isolates harboring penA 2 allele encoding PBP2 mutant; procedure, shortened: as §1
Neisseria meningitidis [24] = assay: Antimicrobial activity against Neisseria meningitidis isolates harboring penA 34 allele encoding PBP2 mutant; procedure, shortened: as §1
Neisseria meningitidis [25] = assay: Antimicrobial activity against Neisseria meningitidis isolates harboring penA 3 allele encoding PBP2 mutant; procedure, shortened: as §1
Neisseria meningitidis [26] = assay: Antimicrobial activity against Neisseria meningitidis isolates harboring penA 27 allele encoding PBP2 mutant; procedure, shortened: as §1
Neisseria meningitidis [27] = assay: Antimicrobial activity against Neisseria meningitidis isolates harboring penA 4 allele encoding PBP2 mutant; procedure, shortened: as §1
Neisseria meningitidis [28] = assay: Antimicrobial activity against Neisseria meningitidis isolates harboring penA 16 allele encoding PBP2 mutant; procedure, shortened: as §1
Neisseria meningitidis [29] = assay: Antimicrobial activity against Neisseria meningitidis isolates harboring penA 1 allele encoding PBP2 mutant; procedure, shortened: as §1
Neisseria meningitidis [30] = assay: Antimicrobial activity against Neisseria meningitidis isolates harboring penA 22 allele encoding PBP2 mutant; procedure, shortened: as §1
Neisseria meningitidis [31] = assay: Antimicrobial activity against Neisseria meningitidis isolates harboring penA 111 allele encoding PBP2 P551 mutant; procedure, shortened: as §1

CC1(C)S[C@@H]2[C@H](NC(=O)Cc3ccccc3)C(=O)N2[C@H]1C(=O)O [PENICILLIN G]
MIC (Neisseria meningitidis [1]): 0.064 µg/mL (≈ 0.191 µM) | MIC (Neisseria meningitidis [2]): 0.094 µg/mL (≈ 0.281 µM) | MIC (Neisseria meningitidis [3]): 0.064 µg/mL (≈ 0.191 µM) | MIC (Neisseria meningitidis [4]): 0.094 µg/mL (≈ 0.281 µM) | MIC (Neisseria meningitidis [5]): 0.064 µg/mL (≈ 0.191 µM) | MIC (Neisseria meningitidis [6]): 0.125 µg/mL (≈ 0.374 µM) | MIC (Neisseria meningitidis [7]): 0.064 µg/mL (≈ 0.191 µM) | MIC (Neisseria meningitidis [8]): 0.094 µg/mL (≈ 0.281 µM) | MIC (Neisseria meningitidis [9]): 0.064 µg/mL (≈ 0.191 µM) | MIC (Neisseria meningitidis [10]): 0.064 µg/mL (≈ 0.191 µM) | MIC (Neisseria meningitidis [11]): 0.064 µg/mL (≈ 0.191 µM) | MIC (Neisseria meningitidis [12]): 0.125 µg/mL (≈ 0.374 µM) | MIC (Neisseria meningitidis [13]): 0.094 µg/mL (≈ 0.281 µM) | MIC (Neisseria meningitidis [14]): 0.19 µg/mL (≈ 0.568 µM) | MIC (Neisseria meningitidis [15]): 0.064 µg/mL (≈ 0.191 µM) | MIC (Neisseria meningitidis [16]): 0.125 µg/mL (≈ 0.374 µM) | MIC (Neisseria meningitidis [17]): 0.125 µg/mL (≈ 0.374 µM) | MIC (Neisseria meningitidis [18]): 0.094 µg/mL (≈ 0.281 µM) | MIC (Neisseria meningitidis [19]): 0.023 µg/mL (≈ 0.0688 µM) | MIC (Neisseria meningitidis [20]): 0.094 µg/mL (≈ 0.281 µM) | MIC (Neisseria meningitidis [21]): 0.008 µg/mL (≈ 0.0239 µM) | MIC (Neisseria meningitidis [22]): 0.015 µg/mL (≈ 0.0449 µM) | MIC (Neisseria meningitidis [23]): 0.015 µg/mL (≈ 0.0449 µM) | MIC (Neisseria meningitidis [24]): 0.032 µg/mL (≈ 0.0957 µM) | MIC (Neisseria meningitidis [25]): 0.004 µg/mL (≈ 0.012 µM) | MIC (Neisseria meningitidis [26]): 0.032 µg/mL (≈ 0.0957 µM) | MIC (Neisseria meningitidis [27]): 0.032 µg/mL (≈ 0.0957 µM) | MIC (Neisseria meningitidis [28]): 0.047 µg/mL (≈ 0.141 µM) | MIC (Neisseria meningitidis [29]): 0.008 µg/mL (≈ 0.0239 µM) | MIC (Neisseria meningitidis [30]): 0.023 µg/mL (≈ 0.0688 µM) | MIC (Neisseria meningitidis [31]): 0.094 µg/mL (≈ 0.281 µM)

Source: ChEMBL document CHEMBL1155154, “Target gene sequencing to characterize the penicillin G susceptibility of Neisseria meningitidis” (2007)
